Activity calls are given as the source filed them. The rule behind the calls is not given here.

Drawing on ChEMBL document CHEMBL1149675, “Structure-activity relationship of chalcones and related derivatives as ligands for detecting of beta-amyloid plaques in the brain” (Bioorg Med Chem, 2007), this text covers Ki, Drug uptake and Activity for 26 compounds.

Biological target in the first data set: not listed separately
The experiment in a line: Displacement of [125I]DMIC from amyloid beta 1-42 aggregates. Also noted: species or system Homo sapiens.
Details: not given
Regarding `O=C(/C=C/c1ccccc1)c1ccc(I)cc1`, the Ki amounted to 151 nM. On the same count and under the same terms, the value for `Cc1ccc2c(c1)sc(-c1ccc(N(C)C)cc1)[n+]2C` [THIOFLAVIN T] was greater than 10000 nM; that for `CNc1ccc(C(=O)/C=C/c2ccc(Br)s2)cc1` was 198 nM. Still for that read-out and setting: the value for `CN(C)c1ccc(/C=C/C(=O)c2ccc(I)s2)s1` was 137 nM; that for `Nc1ccc(/C=C/C(=O)c2ccc(I)s2)cc1` was 121 nM. In turn, `CN(C)c1ccc(/C=C/C(=O)c2ccc(I)s2)o1` showed a Ki of 1610 nM. On the same count and under the same terms, the value for `CN(C)c1ccc(/C=C/C(=O)c2ccc(Br)o2)s1` was 2650 nM; that for `O=C(/C=C/c1cccs1)c1ccc(I)cc1` was 102 nM; that for `O=C(/C=C/c1ccoc1)c1ccc(I)cc1` was 125 nM. Same read-out and setting: to `Nc1ccc(C(=O)/C=C/c2ccc(I)cc2)cc1` belongs 248 nM; to `O=C(/C=C/c1ccco1)c1ccc(I)cc1`, 908 nM; to `CN(C)c1ccc(/C=C/C(=O)c2ccc(I)cc2)s1`, 113 nM.

The compound `CN(C)c1ccc(/C=C/C(=O)c2ccc(Br)o2)o1` yielded a Ki greater than 10000 nM. Still for that read-out and setting: the value for `CNc1ccc(/C=C/C(=O)c2ccc(I)s2)cc1` was 14.1 nM.

On to `O=C(/C=C/c1ccsc1)c1ccc(I)cc1`, for which affinity was put at a Ki of 93 nM. On the same count and under the same terms, to `O=C(/C=C/c1ncc[nH]1)c1ccc(I)cc1` belongs 797 nM; to `CN(C)c1ccc(C(=O)/C=C/c2ccc(I)cc2)cc1`, 13.3 nM; to `Nc1ccc(C(=O)/C=C/c2ccc(Br)s2)cc1`, 476 nM. Same read-out and setting: to `CN(C)c1ccc(/C=C/C(=O)c2ccc(I)s2)cc1` belongs 3.9 nM; to `CN(C)c1ccc(/C=C/C(=O)c2ccc(I)cc2)o1`, 1130 nM; to `O=C(/C=C/c1nccs1)c1ccc(I)cc1`, greater than 10000 nM. The same measure, in the same setting: the value for `CNc1ccc(C(=O)/C=C/c2ccc(I)cc2)cc1` was 23.9 nM; that for `Nc1c(/N=N/c2ccc(-c3ccc(/N=N/c4cc(S(=O)(=O)O)c5ccccc5c4N)cc3)cc2)cc(S(=O)(=O)O)c2ccccc12` [CONGO RED] was greater than 10000 nM. As to `CN(C)c1ccc(/C=C/C(=O)c2ccc(Br)o2)cc1`, the Ki is 126 nM. As to `CN(C)c1ccc(C(=O)/C=C/c2ccc(Br)s2)cc1`, the affinity corresponds to a Ki of 106 nM.

The subject of another data set is Brain. Description: Biodistribution in ddY mouse brain at 4.2 to 6.3 kBq, iv after 60 mins. It counts as ADME, organism-based. Particulars: in vivo, 1 h. The gist of the method: (§1)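 [125I]-labelled ligand in saline with 10% ethanol, given by tail-vein injection to normal ddY mice (5 weeks old, 23–25 g). Mice killed at set times post-injection. Organs removed and weighed, radioactivity gamma-counted, expressed as % injected dose per gram. Mean (SD) of five mice per time point.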
`CN(C)c1ccc(/C=C/C(=O)c2ccc([125I])s2)cc1` came in with a Drug uptake of 0.21 % ID/g.

A further data set deals with Brain. The experiment in a line: Biodistribution in ddY mouse brain at 4.2 to 6.3 kBq, iv after 10 mins. The settings on record: in vivo. It counts as ADME, organism-based. The gist of the method: as §1
On to `CN(C)c1ccc(/C=C/C(=O)c2ccc([125I])s2)cc1`, for which the Drug uptake is 0.75 % ID/g.

The next data set relates to Brain. Description: Biodistribution in ddY mouse brain at 4.2 to 6.3 kBq, iv after 30 mins. Particulars: in vivo, 0.5 h. It counts as ADME, organism-based. The method in brief:
as §1
The compound `CN(C)c1ccc(/C=C/C(=O)c2ccc([125I])s2)cc1` registered a Drug uptake of 0.31 % ID/g.

The subject of a further data set is Brain. The experiment in a line: Biodistribution in ddY mouse brain at 4.2 to 6.3 kBq, iv after 2 mins. Particulars: in vivo. It counts as ADME, organism-based. The gist of the method:
as §1
Regarding `CN(C)c1ccc(/C=C/C(=O)c2ccc([125I])s2)cc1`, the Drug uptake worked out at 2.46 % ID/g.

A further data set is filed under the species Mus musculus. Description: Binding affinity for beta amyloid plaques in Alzheimer's mouse model brain.
Details: not given
The method in brief: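 Paraffin sections, 5 µm, of formaldehyde-fixed Alzheimer's model mouse brain. Deparaffinised, held in PBS 30 min, stained with compound at 100 µM in 50% ethanol, washed in PBS 15 min, then mounted. Fluorescence read by confocal microscopy at 458 excitation and 540–580 emission. Serial sections immunostained for β-amyloid with DAB.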
`CN(C)c1ccc(/C=C/C(=O)c2ccc(I)s2)cc1`: the result was Active.
